Measurements from different studies.
Protocols differ between the studies behind these lines.
FGFR3: Fibroblast growth factor receptor 3 (FGFR3, Homo sapiens, UniProt P22607)
FGFR3 G697C: Fibroblast growth factor receptor 3 (FGFR3, Homo sapiens, UniProt P22607, G697C)
FGFR3 K650E: Fibroblast growth factor receptor 3 (FGFR3, Homo sapiens, UniProt P22607, K650E)

`CNc1cccc2cc(C(=O)Nc3ccc(C(=O)O)cc3)c(=O)[nH]c12` has an inhibition of -1.1% (FGFR3; enzyme activity, inhibitor; 10 µM).
With `CNCc1ccc(-c2cc(-c3nc(-c4ccc(S(=O)(=O)C(C)C)cc4)cnc3N)on2)cc1` the inhibition was 10% (FGFR3; enzyme activity, inhibitor; 2 µM).
For `CC(C)CC(=O)N1CCc2nc(-c3ccc(Br)cc3)nc(N(C)Cc3ccccc3)c2C1`, the remaining binding was 100% (FGFR3; cell-free assay, competition with immobilised ligand; 0.1 µM).
`C[C@@H]1CCN(c2nccc(-c3cnn4ncccc34)n2)C1` gave a remaining binding of 100% (FGFR3 G697C; binding; 1 µM).
`Nc1ncnc2occ(-c3ccc(NC(=O)Nc4cc(C(F)(F)F)ccc4F)cc3)c12` gave a remaining signal of 0.75% (FGFR3; cell-free assay; 20 µM).
The remaining binding of `CCCCN(CCCC)C(=O)CN1C[C@H](c2cc(OC)c3c(c2)OCO3)[C@@H](C(=O)O)[C@@H]1CC(C)(C)CCC` is reported as 100% (FGFR3; cell-free assay, competition with immobilised ligand; 1 µM).
The inhibition of `Cc1ccc(Nc2nccc(N(C)c3ccc4c(C)n(C)nc4c3)n2)cc1S(N)(=O)=O` is reported as 66% (FGFR3; enzyme activity, inhibitor; 0.3 µM).
The remaining activity of `O=C(Nc1cnn(-c2csc(C(=O)NC3COC3)c2)c1)Nc1c(F)cccc1Cl` is reported as 92% (FGFR3; enzyme activity, inhibitor; 5 µM).
`CCCS(=O)(=O)Nc1ccc(F)c(C(=O)c2c[nH]c3ncc(-c4ccc(Cl)cc4)cc23)c1F` gave an inhibition of under 10% (FGFR3; enzyme activity, inhibitor; 1 µM).
The remaining binding of `CN(C)c1ncnc(-c2ccc3nc(Nc4cc(CN5CCN(C(=O)CC(F)(F)F)CC5)ccn4)[nH]c3c2)c1Cl` is reported as 100% (FGFR3; cell-free assay, competition with immobilised ligand; 1 µM).
The remaining signal of `Cc1ccc(NC(=O)c2ccc(CN3CCN(C)CC3)cc2)cc1Nc1nc(-c2cccnc2)cs1` is reported as 94.3% (FGFR3; cell-free assay; 0.5 µM).
With `COc1cc2ncnc(Nc3ccc(Oc4ccccc4)c(C)c3C)c2cc1OC` the inhibition was 3% (FGFR3 K650E; enzyme activity, inhibitor; 1 µM).
With `CN(C)c1nccc(-c2cnc3ncccn23)n1` the remaining binding was 100% (FGFR3; binding; 1 µM).
`C[C@@]1(Cc2ccc(C#N)cc2)C(=O)N(c2cc(Cl)cc(Cl)c2)c2ncc(C(=O)NC3(c4nc(C5CCC5)no4)CC3)n21` has a remaining binding of 100% (FGFR3 G697C; cell-free assay, competition with immobilised ligand; 1 µM).
`N#CCCc1ccc2c(c1)-c1[nH]c3ccc([N+](=O)[O-])cc3c1CC(=O)N2` gave a remaining signal of 90.3% (FGFR3; cell-free assay; 0.5 µM).
For `Cc1cc(NC(=O)c2cccc3cc(-c4cccc5[nH]nc(N)c45)ccc23)ccc1F`, the activity vs control was 98% (FGFR3; enzyme activity, inhibitor; 0.1 µM).
For `Cc1cc(C)c(-n2ccn3nc(-c4cccnc4)cc23)cc1NC(=O)c1cc(C#N)cc(S(F)(F)(F)(F)F)c1`, the remaining binding was 95.6% (FGFR3; cell-free assay, competition with immobilised ligand; 0.1 µM).
`O=C(CSc1nc2nccnc2c(=O)n1CCc1ccccc1)Nc1nccs1` has an inhibition of 8% (FGFR3; enzyme activity, inhibitor; 10 µM).
`CC/C(=N\NC(=O)NCc1cccc(O)c1)c1ccc(O)c(C)c1O` has an inhibition of 2.2% (FGFR3; enzyme activity, inhibitor; 0.1 µM).
With `CCN(CC)c1ccc(C2=NNC(=O)CC2C)cc1[N+](=O)[O-]` (stereo not drawn) the remaining activity was 93% (FGFR3; enzyme activity, inhibitor; 10 µM).
The remaining binding of `CO[C@@H](C)c1c(Nc2ccc([C@H](N(C)C(=O)C3CCS(=O)(=O)CC3)C(F)(F)F)cc2)cnc2cc(Cl)nn12` is reported as 86% (FGFR3 G697C; cell-free assay, competition with immobilised ligand; 1 µM).
For `COc1cc2nccc(Oc3ccc(NC(=O)c4c5n(n(-c6ccc(F)cc6)c4=O)CCCC5)cc3)c2cc1OC`, the inhibition was -4% (FGFR3; enzyme activity, inhibitor; 0.1 µM).
The remaining activity of `CCCOc1ccc(OC)c(F)c1C(=O)c1ccc(C(=O)N[C@@H]2CNC[C@H]2NC(=O)c2ccc3[nH]ncc3c2)cc1` is reported as 47% (FGFR3; enzyme activity, inhibitor; 10 µM).
`CNC(=O)Nc1ccc2c(c1)[C@@]1(CC2)OC(=O)N(CC(=O)N(Cc2ccc(F)cc2)[C@@H](C)C(F)(F)F)C1=O` has a remaining binding of 92% (FGFR3; cell-free assay, competition with immobilised ligand; 1 µM).
For `C=CC(=O)Nc1cc(Nc2nccc(Nc3cc(Cl)c(F)cc3C(C)(C)O)n2)c(OC)cc1N1CC[C@@H](N(C)C)C1`, the inhibition was 4% (FGFR3; enzyme activity, inhibitor; 1 µM).
For `CNC(=O)c1cc(Oc2ccc(NC(=O)Nc3ccc(Cl)c(C(F)(F)F)c3)cc2)ccn1`, the inhibition was 32% (FGFR3; enzyme activity, inhibitor; 0.3 µM).
The remaining signal of `Cc1ccc(C(=O)Nc2ccc(CN3CCN(C)CC3)c(C(F)(F)F)c2)cc1C#Cc1cnc2cccnn12` is reported as 63% (FGFR3 G697C; cell-free assay; 23.5 nM).
With `N[C@H]1CCN(c2nccc(-c3cnn4ncccc34)n2)C1` the remaining binding was 100% (FGFR3 G697C; binding; 1 µM).
With `CC(C)(C)c1nc2c(s1)c1nc(N)ncc1c1ccc(NS(=O)(=O)c3c(F)cccc3F)c(F)c12` the remaining activity was 91% (FGFR3; enzyme activity, inhibitor, radiometric; 1 µM).
The remaining binding of `COc1ccnn2ncc(-c3ccnc(N(C)C)n3)c12` is reported as 100% (FGFR3 G697C; binding; 1 µM).
The remaining binding of `Cc1c(NC(=O)c2cc(C(N)=O)nc3cc(F)ccc23)c(C(F)(F)F)nn1Cc1ccc(C(C)(C)C)cc1` is reported as 92% (FGFR3; cell-free assay, competition with immobilised ligand; 1 µM).
The remaining signal of `COc1cc2ncnc(Nc3ccc(F)c(Cl)c3)c2cc1OCCCN1CCOCC1` is reported as 79.3% (FGFR3; cell-free assay; 0.5 µM).
`F[C@@H]1CCN(c2nccc(-c3cnn4ncccc34)n2)C1` has a remaining binding of 100% (FGFR3; binding; 1 µM).
`O=C1Nc2ccc(Cl)cc2C1=Cc1cc(Cl)c(O)c(Cl)c1` has a remaining signal of 94% (FGFR3; cell-free assay; 0.5 µM).
The inhibition of `COc1cc2ncnc(Nc3ccc(Oc4ccccc4)cc3C)c2cc1OC` is reported as 0% (FGFR3 K650E; enzyme activity, inhibitor; 1 µM).
The remaining binding of `Cc1cnn2ncc(-c3ccnc(N(C)C)n3)c2c1` is reported as 82% (FGFR3 G697C; binding; 1 µM).
